Measurements from different studies.
Compare with care: the assays were run in different laboratories. pIC50: −log10 of the molar value.
Cell line: A549

| SMILES | read-out | method | time | pIC50 |
| --- | --- | --- | --- | --- |
| O=C(N/N=C/c1cccn1CCCN1CCCCC1)Nc1cc2c(Nc3ccc(F)c(Cl)c3)ncnc2cc1O[C@H]1CCOC1 | cell growth or viability | MTT | 72 h | 5.61 |
| CC1=C(O)C(=O)C=C2C1=CC=C1[C@@]2(C)CC[C@@]2(C)[C@@H]3C[C@](C)(C(=O)OCCCn4ccc5ccccc54)CC[C@]3(C)CC[C@]12C | cell growth or viability | MTT | 48 h | < 4.00 |
| COc1ccccc1C#CCNCC(O)COc1cccc2[nH]c3ccccc3c12 (centres unmarked) | cell growth or viability | CCK-8 | 72 h | < 4.00 |
| Cc1nc(Nc2ncc(C(=O)Nc3c(C)cccc3Cl)s2)cc(N2CCN(CCO)CC2)n1 | cell growth or viability | MTT | 48 h | 4.93 |
| C=CC(=O)Nc1cc(Nc2nc(N3CCc4sccc4C3)c3sccc3n2)c(OC)cc1N1CCN(C)CC1 | cell growth or viability | MTT | – | 5.71 |
| COc1c(C)cnc(COc2ccc(NC(=O)Nc3cc(F)cc(F)c3)cc2)c1C | cell growth or viability | MTT | 72 h | 4.99 |
| C=CC(=O)Nc1cccc(Nc2nc(Nc3ccc(OCCOC)cc3)ncc2F)c1 | cell growth or viability | – | – | 5.30 |
| c1ccc2cc(-c3nnc(NC4CCCCC4)[nH]3)ccc2c1 | cell growth or viability | – | 48 h | 5.91 |
| COc1cc2ncnc(Nc3ccc(F)c(Cl)c3)c2cc1NC(=O)N/N=C/CN1CCOCC1 | cell growth or viability | MTT | 72 h | 5.17 |
| COc1ccc2c(c1)/C(=N/NC(=O)c1cc3ccccc3[nH]1)C(=O)N2 | cell growth or viability | – | – | 5.18 |
| Cc1ccc(-c2ccc(O)cc2)c(C(=C2C=CC(=O)C=C2)c2ccc(O)cc2)c1C#Cc1ccc(O)cc1 | cell growth or viability | MTT | 48 h | 4.75 |
| COc1ccccc1/C=C/CNCC(O)COc1ccc2c(c1)[nH]c1ccccc12 (centres unmarked) | cell growth or viability | CCK-8 | 72 h | 5.17 |
| Oc1ncnc2cc(Nc3nc(-c4ccc(Cl)cc4)cs3)ccc12 | cell growth or viability | MTT | – | 4.68 |
| O=C(N/N=C1\C(=O)N(c2ccccc2)c2ccccc21)c1cc2ccccc2[nH]1 | cell growth or viability | – | – | 5.62 |
| C=C(Cl)C(=O)Nc1cc(Nc2nc(N3CCCC3)c3sccc3n2)c(OC)cc1N(C)CCN(C)C | cell growth or viability | MTT | – | 5.34 |
| COc1ccc2c(c1)/C(=N/NC(=O)c1cc3ccccc3[nH]1)C(=O)N2C | cell growth or viability | – | – | 5.71 |
| NNC(=O)c1ccncc1 | cell growth or viability | MTT | 72 h | < 3.35 |
| O=C(N/N=C/c1cccn1CCN1CCOCC1)Nc1cc2c(Nc3ccc(F)c(Cl)c3)ncnc2cc1O[C@H]1CCOC1 | cell growth or viability | MTT | 72 h | 5.88 |
| Oc1ncnc2cc(Nc3nc(-c4ccc(Br)cc4)cs3)ccc12 | cell growth or viability | MTT | – | 4.64 |

| SMILES | read-out | method | time | pIC50 |
| --- | --- | --- | --- | --- |
| O=C1NC(=NCc2cccs2)S/C1=C\c1ccc2ncccc2c1 | cell growth or viability | – | – | < 5.00 |
| COc1cccc(NC(=O)CN2C(=O)/C(=C/c3ccc(F)cc3)SC2=S)c1 | cell growth or viability | MTT | – | 4.84 |
| CC(=O)O[C@H]1C(=O)[C@@]2(C)[C@H]([C@H](OC(=O)c3ccccc3)[C@]3(O)C[C@H](OC(=O)[C@H](O)[C@@H](NC(=O)c4ccccc4)c4ccccc4)C(C)=C1C3(C)C)[C@]1(OC(C)=O)CO[C@@H]1C[C@@H]2O | cell growth or viability | SRB | – | 7.52 |
| O=C(NC(=S)NCc1ccccc1)c1ccc2ccccc2c1 | cell growth or viability | – | 48 h | 5.26 |
| COc1ccccc1/C=C/CNCC(O)COc1ccc2[nH]c3ccccc3c2c1 (centres unmarked) | cell growth or viability | CCK-8 | 72 h | 5.04 |
| O=C([O-])c1ccc(-n2nc(-c3ccccc3O)nc2-c2ccccc2[O-])cc1.O=C([O-])c1ccc(-n2nc(-c3ccccc3O)nc2-c2ccccc2[O-])cc1.[Ti+4] | cell growth or viability | MTT | 72 h | 4.70 |
| CCNC(=S)NC(=O)c1ccc2ccccc2c1 | cell growth or viability | – | 48 h | 5.30 |
| COc1ccccc1/C=C/CNCC(O)COc1cccc2[nH]c3ccccc3c12 (centres unmarked) | cell growth or viability | CCK-8 | 72 h | 5.10 |
| CC(C)(C)NC(=O)NNC(=O)c1ccc(Nc2nccc(-c3ccccn3)n2)cc1 | cell growth or viability | MTT | – | < 4.40 |
| Cc1c(OCC(F)(F)F)ccnc1COc1ccc(NC(=O)Nc2ccc(Cl)c(C(F)(F)F)c2)cc1 | cell growth or viability | MTT | 72 h | 5.36 |
| CCC(=O)Nc1cc(Nc2nc(N3CCc4sccc4C3)c3cccnc3n2)c(OC)cc1N1CCC(N(C)C)CC1 | cell growth or viability | MTT | – | 5.90 |
| CC1=C(O)C(=O)C=C2C1=CC=C1[C@@]2(C)CC[C@@]2(C)[C@@H]3C[C@](C)(C(=O)OCCO)CC[C@]3(C)CC[C@]12C | cell growth or viability | MTT | 48 h | 5.50 |
| Nc1ccc(-c2csc(Nc3ccc4c(O)ncnc4c3)n2)cc1 | cell growth or viability | MTT | – | 4.53 |
| COc1cc2ncnc(Nc3ccc(F)c(Cl)c3)c2cc1NC(=O)N/N=C/c1cccn1CCCN(C)C | cell growth or viability | MTT | 72 h | 5.70 |
| COc1cc(N(C)CCN(C)C)c(NC(=O)C=C(C)C)cc1Nc1nc(Nc2cnn(C)c2)c2sccc2n1 | cell growth or viability | MTT | – | 5.81 |
| COc1cc(-c2nc(C(=O)Nc3nnc(-c4cc5ccccc5n4C)s3)cc3c2[nH]c2ccccc23)cc(OC)c1OC | cell growth or viability | MTT | 72 h | 5.11 |
| COCCCOc1ccnc(COc2ccc(NC(=O)Nc3ccc(Cl)cc3)cc2)c1C | cell growth or viability | MTT | 72 h | 4.99 |
| Cc1cc(C)n(-c2nc(NN=Cc3c[nH]c4ccccc34)nc(Nc3ccc(Br)cc3)n2)n1 | cell growth or viability | SRB | 72 h | 5.21 |
| COc1ccccc1OCCN1CCOC(COc2cccc3[nH]c4ccccc4c23)C1 (centres unmarked) | cell growth or viability | CCK-8 | 72 h | < 4.00 |

| SMILES | read-out | method | time | pIC50 |
| --- | --- | --- | --- | --- |
| COc1c(C)c(OC)c2c(c1C)OC(c1ccccc1)CC2=O (centres unmarked) | cell growth or viability | SRB | 72 h | < 4.30 |
| COC1=C2C[C@@H](C)C[C@H](OC)[C@H](O)[C@@H](C)/C=C(\C)[C@H](OC(N)=O)[C@@H](OC)/C=C\C=C(/C)C(=O)NC(=CC1=O)C2=O | cell growth or viability | SRB | 72 h | 6.52 |
| COCCCOc1ccnc(COc2ccc(NC(=O)Nc3ccc(OC)cc3)cc2)c1C | cell growth or viability | MTT | 72 h | 4.94 |
| CC(C)C[C@H](NC(=O)[C@H](Cc1ccccc1)NC(=O)c1cnccn1)B(O)O | cell growth or viability | ATP luminescence | – | 7.70 |
| O=C(N/N=C/c1cccn1CCCN1CCCC1)Nc1cc2c(Nc3ccc(F)c(Cl)c3)ncnc2cc1O[C@H]1CCOC1 | cell growth or viability | MTT | 72 h | 5.36 |
| O=C(NCCc1ccccc1)NNC(=O)c1ccc(Nc2nccc(-c3cccnc3)n2)cc1 | cell growth or viability | MTT | – | 4.63 |
| COc1ccc(C(=O)O[C@@H]2CN3Cc4c(cc5c(c4OC)OCO5)[C@@]24C=C[C@H](OC)C[C@@H]34)cc1OC | cell growth or viability | WST-1 | – | 5.59 |
| COc1cc2ncnc(Nc3ccc(F)c(Cl)c3)c2cc1NC(=O)N/N=C/CN1CCCC1 | cell growth or viability | MTT | 72 h | 5.25 |
| O=C(Nc1nnnn1C1CCCCC1)c1ccc2ccccc2c1 | cell growth or viability | – | 48 h | 5.95 |
| CC(C)Cc1ccc(-c2nn(-c3ccc(S(C)(=O)=O)cc3)cc2/C=N\N=C2/NC(=O)CS2)cc1 | cell growth or viability | MTT | 48 h | 5.46 |
| C/C=C/C(=O)Nc1cc(Nc2nc(Nc3cnn(C)c3)c3sccc3n2)c(OC)cc1N(C)CCN(C)C | cell growth or viability | MTT | – | 4.59 |
| COc1cc(/C=C/C(=O)C(=Cc2cccc(OC)c2OC)C(=O)/C=C/c2ccc(O)c(OC)c2)ccc1O | colony formation | – | 9 days | ~6.40 |
| CN1CCN(C/C=N/NC(=O)Nc2cc3c(Nc4ccc(F)c(Cl)c4)ncnc3cc2O[C@H]2CCOC2)CC1 | cell growth or viability | MTT | 72 h | 5.36 |
| C=C(Cl)C(=O)Nc1cc(Nc2nc(N3CCOCC3)c3sccc3n2)c(OC)cc1N(C)CCN(C)C | cell growth or viability | MTT | – | 6.97 |
| C[C@H]1Oc2cc(cnc2N)-c2c(nn(C)c2C#N)CN(C)C(=O)c2ccc(F)cc21 | cell growth or viability | – | – | < 5.08 |
| C=CC(=O)Nc1cccc(Oc2nc(Nc3ccc(N4CCN(C)CC4)cc3)nc3ccsc23)c1 | cell growth or viability | MTT | – | 5.37 |
| Cn1c(=O)c2c(ncn2Cc2nnc(SCC(=O)Nc3ccc(Cl)c(Cl)c3)n2-c2ccccc2)n(C)c1=O | cell growth or viability | MTT | – | 4.09 |
| COCCCOc1ccnc(COc2ccc(NC(=O)Nc3ccc(Cl)c(C(F)(F)F)c3)cc2)c1C | cell growth or viability | MTT | 72 h | 5.21 |
